Measured values gathered from unrelated publications.
Compare with care: the assays were run in different laboratories.
Target: Protein kinase C iota type (PRKCI, Homo sapiens, UniProt P41743)
One construct used (P41743 1-596): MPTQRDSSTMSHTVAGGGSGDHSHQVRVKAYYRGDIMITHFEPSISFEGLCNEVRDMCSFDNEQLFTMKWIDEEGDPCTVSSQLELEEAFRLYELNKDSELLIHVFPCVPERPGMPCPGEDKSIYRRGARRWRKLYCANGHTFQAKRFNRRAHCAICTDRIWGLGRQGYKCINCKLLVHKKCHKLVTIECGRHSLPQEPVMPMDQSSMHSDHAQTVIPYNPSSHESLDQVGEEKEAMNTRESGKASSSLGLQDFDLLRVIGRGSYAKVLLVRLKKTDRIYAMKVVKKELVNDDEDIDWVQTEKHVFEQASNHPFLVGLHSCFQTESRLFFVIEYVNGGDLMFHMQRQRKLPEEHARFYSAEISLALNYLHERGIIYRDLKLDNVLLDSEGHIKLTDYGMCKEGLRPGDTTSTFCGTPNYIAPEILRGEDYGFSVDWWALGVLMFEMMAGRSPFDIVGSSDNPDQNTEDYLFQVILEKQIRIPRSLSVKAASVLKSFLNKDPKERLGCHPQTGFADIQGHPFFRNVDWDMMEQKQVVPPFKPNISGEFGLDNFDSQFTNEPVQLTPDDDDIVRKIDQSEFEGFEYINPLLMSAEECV

Compound | observed | technique | tested at | remaining binding [%]
N#Cc1ccc(Nc2ccc3[nH]c(=O)[nH]c3c2)c(Cl)c1 | cell-free assay | competition with immobilised ligand | 1 µM | 86
COc1cnc(Nc2cccc(S(N)(=O)=O)c2)nc1N1CCN(c2ccccc2)CC1 | binding | competition with immobilised ligand | 1 µM | 95
CN(C)c1nccc(-c2cnn3ncccc23)n1 | binding |  | 1 µM | 81
O=C(NCC1CCOCC1)c1n[nH]cc1NC(=O)c1c(F)cccc1F | binding | competition with immobilised ligand | 1 µM | 73
Cc1cnc(Nc2ccc(C(=O)N3CCC(N4CCCC4)CC3)cc2)nc1-c1cc2ccccc2s1 | binding | competition with immobilised ligand | 1 µM | 83
CNC(=O)[C@@H]1CC[C@@H](n2c(-c3ccc4cnccc4c3)nc3ccc(C(=O)NCc4cccc(C(N)=O)c4)cc32)C1 | binding | competition with immobilised ligand | 1 µM | 97
CC(=O)N1CCC(c2ccc(C(=O)NC(=N)N)cc2C(F)(F)F)CC1 | cell-free assay | competition with immobilised ligand | 1 µM | 100
C[C@@H]1CCN(c2nccc(-c3cnn4ncccc34)n2)C1 | binding |  | 1 µM | 64
c1cncc(-c2cccc(Nc3nccc(NC4CCCCC4)n3)c2)c1 | binding | competition with immobilised ligand | 10 µM | 78
C[C@@H]1CN(c2cc(-c3n[nH]c4ccc(OC5(C)CC5)cc34)ncn2)C[C@H](C)O1 | cell-free assay | competition with immobilised ligand | 0.1 µM | 80
CN(CCCC(F)(F)F)c1nccc(-c2cnn3ncccc23)n1 | binding |  | 1 µM | 100
COc1ccc2c(c1)O[C@@H](c1ccc(OC)c(OC)c1)C[C@H]2NC(=O)C1(c2ccc3c(c2)OC(F)(F)O3)CC1 | cell-free assay | competition with immobilised ligand | 1 µM | 92
O=C(NCCCN1CCOCC1)c1ccc(Nc2nccc(-c3cc4ccccc4s3)n2)cc1 | binding | competition with immobilised ligand | 1 µM | 87
Cc1c(NC(=O)c2cc(C(N)=O)nc3cc(F)ccc23)c(C(F)(F)F)nn1Cc1ccc(C(C)(C)C)cc1 | cell-free assay | competition with immobilised ligand | 1 µM | 98
Cc1cnn2ncc(-c3ccnc(N(C)C)n3)c2c1 | binding |  | 1 µM | 81
Nc1ncc2c(n1)-c1c([nH]c3ccc(C#CC4CC4)cc13)CCCC2 | binding | competition with immobilised ligand | 1 µM | 89
CN(C)c1ncc(F)c(-c2cnn3ncccc23)n1 | binding |  | 1 µM | 100
O=C1NC(c2ccccn2)Sc2ccccc21 (centres unmarked) | cell-free assay | competition with immobilised ligand | 1 µM | 72
CN(C)c1nccc(-c2cnc3ncccn23)n1 | binding |  | 1 µM | 72
O=C(c1ccc(Nc2ncc(Cl)c(-c3ccc(Cl)s3)n2)cc1)N1CCC(N2CCCC2)CC1 | binding | competition with immobilised ligand | 1 µM | 98
